These results are taken from ChEMBL document CHEMBL1811821, “Cystic fibrosis: a new target for 4-Imidazo[2,1-b]thiazole-1,4-dihydropyridines” (J Med Chem, 2011).

Test [1] can be described thus: Negative ionotropic activity in potassium depolarized guinea pig longitudinal smooth muscle assessed as inhibition of calcium-induced contraction. Type of test: functional, Cavia porcellus.
The nature of test [2]: Bronchodilatory activity in guinea pig trachea assessed as inhibition of carbachol-induced contraction at 10^-5 M. Type of test: functional. The following applies: Cavia porcellus.
Test [3] relates to Cystic fibrosis transmembrane conductance regulator (Homo sapiens), P13569 [F508del]. Nature of the test: Activity at CFTR F508 deletion mutant expressed in forskolin-stimulated FRT cells assessed as maximal increase in iodine influx measured as YFP quenching rate at 0.2 uM after 24 hrs by fluorescence assay. Type of test: cell-based. In outline:
(§1)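 ΔF508-CFTR and halide-sensitive YFP coexpressed in FRT cells, held at 27 °C for 24 h for rescue, then stimulated 30–40 min with 20 μM forskolin with or without compound at 0.2, 2 and 20 μM. Fluorescence read before and after I– addition (100 mM final). Normalized decay fitted exponentially for maximal quenching rate; dose–response fitted with Hill equation for potency and maximal effect. Three independent determinations.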

The nature of test [4]: Binding affinity to CFTR F508 deletion mutant expressed in forskolin-stimulated FRT cells assessed as increase in iodine influx measured as YFP quenching rate after 24 hrs by fluorescence assay. The format is cell-based. The procedure, abridged: as §1
Test [5] is described as follows: Negative chronotropic activity against potassium-induced contraction in guinea pig right atrium assessed as decrease atrial rate at 5 X 10^-7 M relative to control. The format is functional. Conditions: Cavia porcellus, Cardiac atrium. The procedure, abridged: (§2)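 Spontaneously beating isolated guinea pig right atrium, pretreatment rate 165–190 beats/min. Drugs added cumulatively. Decrease in atrial rate expressed as percent change from control, n = 7–8. […] Control versus treated tested at each concentration by Student's t-test, P < 0.05. Mean ± SEM.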

For test [6], the species on record is Cavia porcellus. Kind of test: […] activity in potassium depolarized guinea pig longitudinal smooth muscle assessed as inhibition of calcium-induced contraction at 5 X 10^-9 M. The format is functional.
A short description of test [7]: Negative ionotropic activity against potassium-induced contraction in guinea pig left atrium assessed as […] at 10^-7 M relative to control. The following applies: Cavia porcellus, Cardiac atrium. Type of test: functional. The procedure, abridged: (§3)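 Isolated guinea pig left atrium paced at 1 Hz. Drugs added cumulatively. Negative inotropic effect expressed as percent change from control, n = 5–6. […] Student's t-test against control at each concentration, P < 0.05. Mean ± SEM.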

Another test concerns Aorta. Kind of test: Vasorelaxant activity in potassium depolarized guinea pig aortic strip assessed as inhibition of calcium-induced contraction at 10^-4 M. Type of test: functional. Conditions: Cavia porcellus. The procedure, abridged: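 Guinea pig aortic strips depolarized with 80 mM K+, with cumulative drug addition. Relaxation given as mean ± SEM. […] Student's t-test against control, P < 0.05.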

The test system of test [8] is Cystic fibrosis transmembrane conductance regulator (Homo sapiens), P13569 [F508del]. Kind of test: Activity at CFTR F508 deletion mutant expressed in forskolin-stimulated FRT cells assessed as maximal increase in iodine influx measured as YFP quenching rate after 24 hrs by fluorescence assay. The format is cell-based. The procedure, abridged:
as §1

Test [9] is described as follows: Negative ionotropic activity against potassium-induced contraction in guinea pig left atrium assessed as decrease in developed tension. Conditions: Cavia porcellus, Cardiac atrium.
The nature of test [10]: Bronchodilatory activity in guinea pig trachea assessed as inhibition of carbachol-induced contraction. Type of test: functional, tissue-based, Cavia porcellus.
Test [11] is described as follows: Negative chronotropic activity against potassium-induced contraction in guinea pig right atrium assessed as decrease atrial rate. The format is functional, tissue-based. Conditions: Cavia porcellus, Cardiac atrium. The procedure, abridged:
as §2

The species named for test [12] is Cavia porcellus. Nature of the test: Negative ionotropic activity in potassium depolarized guinea pig longitudinal smooth muscle assessed as inhibition of calcium-induced contraction at 3 X 10^-7 M. The format is functional.
The species named for test [13] is Cavia porcellus. Kind of test: Negative ionotropic activity in potassium depolarized guinea pig longitudinal smooth muscle assessed as inhibition of calcium-induced contraction at 10^-6 M. The format is functional.
Test [14] is described as follows: Bronchodilatory activity in guinea pig trachea assessed as inhibition of carbachol-induced contraction at 10^-7 M. The following applies: Cavia porcellus. Type of test: functional.
Test [15] is described as follows: Ratio EC50 for negative chronotropic activity against potassium-induced contraction in guinea pig right atrium to EC50 for negative […] activity against potassium-induced contraction in guinea pig left atrium. The format is functional, Cavia porcellus, Cardiac atrium.
The species named for test [16] is Cavia porcellus. Nature of the test: Negative ionotropic activity in potassium depolarized guinea pig longitudinal smooth muscle assessed as inhibition of calcium-induced contraction at 5 X 10^-7 M. Type of test: functional.
Test [17] can be described thus: Negative ionotropic activity against potassium-induced contraction in guinea pig left atrium assessed as […] at 5 X 10^-5 M relative to control. The format is functional. Conditions: Cavia porcellus, Cardiac atrium. In outline: as §3
Test [18] in a line: Negative chronotropic activity against potassium-induced contraction in guinea pig right atrium assessed as decrease atrial rate at 10^-5 M relative to control. Type of test: functional. Conditions: Cavia porcellus, Cardiac atrium. The procedure, abridged: as §2
Test [19] can be described thus: Negative ionotropic activity against potassium-induced contraction in guinea pig left atrium assessed as […] at 5 X 10^-6 M relative to control. Type of test: functional. The following applies: Cavia porcellus, Cardiac atrium. In outline: as §3
Test [20] relates to Cystic fibrosis transmembrane conductance regulator (Homo sapiens), P13569 [F508del]. Kind of test: Activity at CFTR F508 deletion mutant expressed in forskolin-stimulated FRT cells assessed as maximal increase in iodine influx measured as YFP quenching rate up to 20 uM after 24 hrs by fluorescence assay. The format is cell-based. In outline:
as §1

A short description of test [21]: Negative chronotropic activity against potassium-induced contraction in guinea pig right atrium assessed as decrease atrial rate at 10^-6 M relative to control. The format is functional. The following applies: Cavia porcellus, Cardiac atrium. The procedure, abridged: as §2

Activity calls are given as the source filed them. The calls are words filed in the database; no cut-off is given here.

Chain of Cystic fibrosis transmembrane conductance regulator (Homo sapiens), P13569 [F508del] (P13569 as listed by the source): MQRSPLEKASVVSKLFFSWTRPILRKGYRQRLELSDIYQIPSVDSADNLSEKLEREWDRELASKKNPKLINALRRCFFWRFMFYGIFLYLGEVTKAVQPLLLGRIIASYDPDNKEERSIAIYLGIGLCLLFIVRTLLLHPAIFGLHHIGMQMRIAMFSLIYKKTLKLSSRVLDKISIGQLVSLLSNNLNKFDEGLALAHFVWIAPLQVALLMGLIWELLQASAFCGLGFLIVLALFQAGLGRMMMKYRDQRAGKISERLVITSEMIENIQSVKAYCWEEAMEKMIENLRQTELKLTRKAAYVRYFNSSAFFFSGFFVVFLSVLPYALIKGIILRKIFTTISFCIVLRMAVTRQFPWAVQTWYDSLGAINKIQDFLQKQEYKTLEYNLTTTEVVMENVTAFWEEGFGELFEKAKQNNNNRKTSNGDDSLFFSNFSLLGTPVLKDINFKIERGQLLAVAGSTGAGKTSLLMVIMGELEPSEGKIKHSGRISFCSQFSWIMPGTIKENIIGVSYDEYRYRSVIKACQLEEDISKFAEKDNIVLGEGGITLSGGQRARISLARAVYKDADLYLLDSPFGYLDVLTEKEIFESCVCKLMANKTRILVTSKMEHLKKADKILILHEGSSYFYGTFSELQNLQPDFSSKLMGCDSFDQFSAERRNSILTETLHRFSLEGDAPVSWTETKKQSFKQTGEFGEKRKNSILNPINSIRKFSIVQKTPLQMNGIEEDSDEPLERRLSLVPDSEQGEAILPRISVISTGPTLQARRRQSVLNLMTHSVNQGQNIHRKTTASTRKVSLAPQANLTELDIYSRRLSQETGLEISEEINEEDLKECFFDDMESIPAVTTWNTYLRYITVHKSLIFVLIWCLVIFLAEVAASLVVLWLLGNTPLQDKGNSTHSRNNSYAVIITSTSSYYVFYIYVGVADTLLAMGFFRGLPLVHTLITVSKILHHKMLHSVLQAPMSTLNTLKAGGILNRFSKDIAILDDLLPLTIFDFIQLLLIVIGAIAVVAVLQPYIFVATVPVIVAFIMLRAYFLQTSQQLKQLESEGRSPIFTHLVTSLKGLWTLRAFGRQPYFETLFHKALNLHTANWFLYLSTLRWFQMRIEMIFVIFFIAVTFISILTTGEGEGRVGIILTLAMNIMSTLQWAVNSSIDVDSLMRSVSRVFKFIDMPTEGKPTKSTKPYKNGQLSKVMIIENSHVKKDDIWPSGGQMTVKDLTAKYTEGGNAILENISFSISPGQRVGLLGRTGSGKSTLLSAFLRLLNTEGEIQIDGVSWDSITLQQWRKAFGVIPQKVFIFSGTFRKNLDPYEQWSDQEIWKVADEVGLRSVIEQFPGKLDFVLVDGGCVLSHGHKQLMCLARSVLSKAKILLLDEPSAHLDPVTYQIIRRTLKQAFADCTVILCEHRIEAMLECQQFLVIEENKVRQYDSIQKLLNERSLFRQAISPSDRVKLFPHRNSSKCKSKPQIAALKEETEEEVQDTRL

In general, IC50 refers to the midpoint of a concentration-inhibition curve. Usually inhibition stands for the relative decrease from the control value, in per cent. Broadly, the Kd is the free concentration of one partner at which half of the binding sites on the other are occupied at equilibrium, for simple one-to-one binding. What is called EC50 is the concentration at which the effect is half-maximal. For the molecule `CCOC(=O)C1=C(C)NC(C)=C(C(=O)OCC)C1c1c(-c2ccc(C(F)(F)F)cc2)nc2sccn12`, the IC50 was 0.88 nM in test [1] and 130 nM in test [10]. Moreover, in test [2], the inhibition at 10 µM was determined as 57%. The outcome in test [3] was inactive. The Kd in test [4] came to 180 nM. For the same molecule, the inhibition at 0.5 µM in test [5] was found to be 64%. Moreover, the inhibition in the test listed under Cavia porcellus [6] was determined as 83%. The inhibition at 0.1 µM in test [7] was 90%. Further, the inhibition at 100 µM in the test with Aorta was found to be 6%. In addition, the Emax in test [8] was 42 ms-1. The EC50 in [9] came out at 33 nM; in [11], 150 nM.
`COC(=O)C1=C(C)NC(C)=C(C(=O)OC)C1c1c(C(F)(F)F)nc2sccn12`: in test [1], the IC50 was 210 nM. The result in [3] was inactive. Moreover, in the test filed under Cavia porcellus [12], the inhibition was found to be 70%. In addition, the Kd in test [4] is 28300 nM. Also, the Emax in [8] turned out to be 60 ms-1.
In the case of `COC(=O)C1=C(C)NC(C)=C(C(=O)OC)C1c1c(C(F)(F)F)nc2sc(C)cn12`, the IC50 is 95 nM in test [1] and 31 nM in [10]. The result in [3] was inactive. For the same molecule, the Kd in test [4] stood at 12000 nM. Also, the inhibition in the test listed under Cavia porcellus [13] was found to be 92%. Also, the inhibition at 0.1 µM in test [14] came to 64%. The Emax in test [8] is 60 ms-1.
With `COC(=O)C1=C(C)NC(C)=C(C(=O)OC)C1c1c(-c2cccc(C(F)(F)F)c2)nc2sccn12`, the concentration for half-maximal inhibition (IC50) in test [1] came to 36 nM. Moreover, the outcome in [3] was inactive. Besides, the Kd in [4] was 2800 nM. The “Ratio EC50” value in test [15] came to 12. Moreover, the inhibition at 0.1 µM in test [14] was determined as 19%. In addition, the inhibition in the test filed under Cavia porcellus [16] stood at 96%. Further, the Emax in [8] amounted to 65 ms-1.
In the case of `C=CCOC(=O)C1=C(C)NC(C)=C(C(=O)OCC=C)C1c1c(-c2ccc(C(F)(F)F)cc2)nc2sc(C)c(C)n12`, the IC50 in test [1] amounted to 460 nM. In addition, in [3], the outcome was inactive. The Kd in test [4] came out at 320 nM. Besides, the “Ratio EC50” value in test [15] was 33. In addition, the inhibition in the test listed under Cavia porcellus [13] is 72%. The inhibition at 100 µM with Aorta was 32%. The inhibition at 50 µM in test [17] came out at 93%. The Emax in test [8] worked out at 42 ms-1. Further, the 50% effective concentration (EC50) in test [9] came to 270 nM; in test [11] it was 8960 nM. The inhibition at 10 µM in [18] was found to be 52%.
On to `C=CCOC(=O)C1=C(C)NC(C)=C(C(=O)OCC=C)C1c1c(-c2cc(OC)ccc2OC)nc2sccn12`, for which the IC50 in test [1] is 320 nM. Moreover, the inhibition at 5 µM in test [19] amounted to 81%. Also, the outcome in test [3] and in test [20] was inactive. In addition, the inhibition at 100 µM with Aorta was 31%. In [21], the inhibition at 1 µM was found to be 32%. In test [9], the EC50 turned out to be 340 nM.
